Experimental data reported in ChEMBL document CHEMBL1275500, “Characterization of the new metallo-beta-lactamase VIM-13 and its integron-borne gene from a Pseudomonas aeruginosa clinical isolate in Spain” (Antimicrob Agents Chemother, 2008).
Converted amounts (≈) assume the structure as drawn.

Legend:
Pseudomonas aeruginosa [1] = assay: Antimicrobial activity against Pseudomonas aeruginosa isolate PA-SD2 harboring blaVIM-1 gene by Etest method; assay type: functional
Escherichia coli [2] = assay: Antimicrobial activity against Escherichia coli XL1-Blue by Etest method; assay type: functional
Pseudomonas aeruginosa [3] = assay: Antimicrobial activity against Pseudomonas aeruginosa isolate PA-SL2 harboring blaVIM-13 gene by Etest method; assay type: functional
Escherichia coli [4] = assay: Antimicrobial activity against Escherichia coli XL1-Blue harboring pUCP carrying VIM-13 gene by Etest method; assay type: functional
Method in brief: (§1)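 Etest MICs of piperacillin, piperacillin-tazobactam, ceftazidime, cefepime, cefotaxime, aztreonam, imipenem and meropenem, run per manufacturer's recommendations. Strains were E. coli XL1-Blue or P. aeruginosa PAO1 carrying pUCP24-derived plasmids with blaVIM-1 or blaVIM-13 (cloned by EcoRI) inserted in the lacZ-promoter orientation. E. coli transformants were selected on 10 μg/ml gentamicin MacConkey agar; PAO1 electroporants were selected on 50 μg/ml gentamicin LB agar.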

Escherichia coli [5] = assay: Antimicrobial activity against Escherichia coli XL1-Blue harboring pUCP carrying VIM-1 gene by Etest method; assay type: functional; method in brief: as §1
Pseudomonas aeruginosa [6] = assay: Antimicrobial activity against Pseudomonas aeruginosa PAO1 harboring pUCP carrying VIM-1 gene by Etest method; assay type: functional; method in brief: as §1
Pseudomonas aeruginosa [7] = assay: Antimicrobial activity against Pseudomonas aeruginosa PAO1 harboring pUCP carrying VIM-13 gene by Etest method; assay type: functional; method in brief: as §1
Pseudomonas aeruginosa [8] = assay: Antimicrobial activity against Pseudomonas aeruginosa PAO1 by Etest method; assay type: functional
Escherichia coli [9] = assay: Antimicrobial activity against Escherichia coli XL1-Blue harboring pGEM-T carrying aacA4 gene by Etest method; assay type: functional
Escherichia coli [10] = assay: Antimicrobial activity against Escherichia coli XL1-Blue harboring pGEM-T carrying aacA4 Ala108Thr mutant gene by Etest method; assay type: functional
[11] = target: Class B carbapenemase VIM-13 (Pseudomonas aeruginosa, UniProt Q2HY42); assay: Inhibition of Pseudomonas aeruginosa VIM-13 beta-lactamase after 10 mins
Method in brief: (§2)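 Zn2+-removal inactivation of purified VIM-1 or VIM-13, tested with varied concentrations of EDTA, dipicolinic acid or 1,10-o-phenanthroline. Enzyme and chelator were incubated 10 min at 20°C in 50 mM HEPES pH 7.5 with 20 μg/ml BSA, then 100 μM imipenem hydrolysis was measured as the reporter. IC50 is the chelator level halving hydrolytic activity.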

Beta-lactamase VIM-1 = Beta-lactamase VIM-1 (Pseudomonas aeruginosa, UniProt Q9XAY4); assay: Inhibition of Pseudomonas aeruginosa VIM-1 beta-lactamase after 10 mins; method in brief: as §2

Work on CO/N=C(\C(=O)N[C@@H]1C(=O)N2C(C(=O)[O-])=C(C[N+]3(C)CCCC3)CS[C@H]12)c1csc(N)n1 yielded an MIC (Pseudomonas aeruginosa [1]) of over 256 µg/mL, an MIC (Escherichia coli [2]) of 0.19 µg/mL (≈ 0.395 µM) and an MIC (Pseudomonas aeruginosa [3]) of 32 µg/mL (≈ 66.6 µM). The MIC (Escherichia coli [4]) was 1 µg/mL (≈ 2.08 µM), the MIC (Escherichia coli [5]) was 12 µg/mL (≈ 25 µM) and the MIC (Pseudomonas aeruginosa [6]) was over 256 µg/mL. It also gave an MIC (Pseudomonas aeruginosa [7]) of 64 µg/mL (≈ 133 µM) and an MIC (Pseudomonas aeruginosa [8]) of 1 µg/mL (≈ 2.08 µM).
Compound NCC[C@H](O)C(=O)N[C@@H]1C[C@H](N)[C@@H](O[C@H]2O[C@H](CN)[C@@H](O)[C@H](O)[C@H]2O)[C@H](O)[C@H]1O[C@H]1O[C@H](CO)[C@@H](O)[C@H](N)[C@H]1O [AMIKACIN] has an MIC (Escherichia coli [9]) of 0.75 µg/mL (≈ 1.28 µM), an MIC (Pseudomonas aeruginosa [1]) of 3 µg/mL (≈ 5.12 µM) and an MIC (Escherichia coli [2]) of 0.75 µg/mL (≈ 1.28 µM). For the same compound, the MIC (Pseudomonas aeruginosa [3]) was 16 µg/mL (≈ 27.3 µM) and the MIC (Escherichia coli [10]) was 0.75 µg/mL (≈ 1.28 µM).
Work on C[C@H]1[C@H](NC(=O)/C(=N\OC(C)(C)C(=O)O)c2csc(N)n2)C(=O)N1S(=O)(=O)O [AZTREONAM] yielded an MIC (Pseudomonas aeruginosa [1]) of 24 µg/mL (≈ 55.1 µM), an MIC (Escherichia coli [2]) of 0.19 µg/mL (≈ 0.436 µM) and an MIC (Pseudomonas aeruginosa [3]) of 4 µg/mL (≈ 9.19 µM). It also gave an MIC (Escherichia coli [4]) of 0.125 µg/mL (≈ 0.287 µM), an MIC (Escherichia coli [5]) of 0.125 µg/mL (≈ 0.287 µM) and an MIC (Pseudomonas aeruginosa [6]) of 1.5 µg/mL (≈ 3.44 µM). It also gave an MIC (Pseudomonas aeruginosa [7]) of 1.5 µg/mL (≈ 3.44 µM) and an MIC (Pseudomonas aeruginosa [8]) of 1 µg/mL (≈ 2.3 µM).
Compound CO/N=C(\C(=O)N[C@@H]1C(=O)N2C(C(=O)O)=C(COC(C)=O)CS[C@H]12)c1csc(N)n1 [CEFOTAXIME] has an MIC (Pseudomonas aeruginosa [1]) of over 256 µg/mL, an MIC (Escherichia coli [2]) of 0.19 µg/mL (≈ 0.417 µM) and an MIC (Pseudomonas aeruginosa [3]) of over 256 µg/mL. The MIC (Escherichia coli [4]) was over 256 µg/mL, the MIC (Escherichia coli [5]) was over 256 µg/mL and the MIC (Pseudomonas aeruginosa [6]) was over 256 µg/mL. For the same compound, the MIC (Pseudomonas aeruginosa [7]) was over 256 µg/mL and the MIC (Pseudomonas aeruginosa [8]) was 16 µg/mL (≈ 35.1 µM).
In the case of CC(C)(O/N=C(\C(=O)N[C@@H]1C(=O)N2C(C(=O)[O-])=C(C[n+]3ccccc3)CS[C@H]12)c1csc(N)n1)C(=O)O [CEFTAZIDIME], the MIC (Pseudomonas aeruginosa [1]) is reported as over 256 µg/mL, the MIC (Escherichia coli [2]) is reported as 0.38 µg/mL (≈ 0.695 µM) and the MIC (Pseudomonas aeruginosa [3]) is reported as 32 µg/mL (≈ 58.5 µM). For the same compound, the MIC (Escherichia coli [4]) was 6 µg/mL (≈ 11 µM), the MIC (Escherichia coli [5]) was 32 µg/mL (≈ 58.5 µM) and the MIC (Pseudomonas aeruginosa [6]) was over 256 µg/mL. For the same compound, the MIC (Pseudomonas aeruginosa [7]) was 128 µg/mL (≈ 234 µM) and the MIC (Pseudomonas aeruginosa [8]) was 1 µg/mL (≈ 1.83 µM).
O=C(O)c1cn(C2CC2)c2cc(N3CCNCC3)c(F)cc2c1=O [CIPROFLOXACIN] gave an MIC (Escherichia coli [9]) of 0.064 µg/mL (≈ 0.193 µM), an MIC (Pseudomonas aeruginosa [1]) of over 32 µg/mL and an MIC (Escherichia coli [2]) of 0.064 µg/mL (≈ 0.193 µM). It also gave an MIC (Pseudomonas aeruginosa [3]) of over 32 µg/mL and an MIC (Escherichia coli [10]) of 0.064 µg/mL (≈ 0.193 µM).
For O=C(O)c1cccc(C(=O)O)n1 [DIPICOLINIC ACID], the IC50 [11] was 48 µM and the IC50 (Beta-lactamase VIM-1) was 41.6 µM.
